“And” between values parts separate entries of the source, which are not always exact repeats. Equal values may be shown once.
Columns and labels:
Mus musculus [1] = organism: Mus musculus; assay: Hypnotic dose was evaluated in mice; type: functional
[2] = Protective index is the ratio of TD50 to ED50; type: ADME
Summary of the method: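 Protective index was calculated as rotorod TD50 divided by anti-MES ED50. Both were graphical median doses from ip dosing in 30% PEG 400 in male Carworth Farms mice.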

[3] = Lethal dose was evaluated in mice; type: toxicity, organism-based; conditions: mouse, in vivo
Mus musculus [4] = assay: Compound was evaluated for anticonvulsant activity against subcutaneous pentylenetetrazole-induced convulsions after 4 hr; E indicates no activity at 30 mg/kg.; type: functional, organism-based; set-up: dose 30 mg/kg
Summary of the method: (§1)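 Male Carworth Farms number-one mice were dosed ip in 30% PEG 400, at 30, 100 or 300 mg/kg (sometimes 600 mg/kg). Pentylenetetrazole, 85 mg/kg as a 0.5% solution, was injected subcutaneously in the posterior midline. Protection meant no episode of clonic spasms lasting at least 5 s during a 30-min observation period.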

Mus musculus [5] = assay: Compound was evaluated for anticonvulsant activity against subcutaneous pentylenetetrazole-induced convulsions after 30 minutes; E indicates no activity at 30 mg/kg.; type: functional, organism-based; set-up: dose 30 mg/kg; summary of the method: as §1
Mus musculus [6] = assay: Compound was evaluated for anticonvulsant activity against maximal electric shock (MES) induced convulsions after 4 hr; E indicates no activity at 30 mg/kg.; type: functional, organism-based; set-up: dose 30 mg/kg
Mus musculus [7] = assay: Compound was evaluated for toxicity by rotarod assay method after 4 hr; E indicates no activity at 30 mg/kg.; type: organism-based; set-up: dose 30 mg/kg; conditions: in vivo
Summary of the method: (§2)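 Male Carworth Farms number-one mice received test compound intraperitoneally in 30% polyethylene glycol 400 at 30, 100 and 300 mg/kg, with 600 mg/kg in some cases. Neurological deficit was read at 30 min or 4 h after dosing on a 1-in.-diameter knurled plastic rod turning at 6 rpm. Toxicity was scored as failure to stay on the rod for 1 min.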

Mus musculus [8] = assay: Compound was evaluated for toxicity by rotarod assay method after 30 minutes at a dose of 600 mg/kg; type: organism-based; set-up: dose 600 mg/kg; conditions: in vivo, 0.5 h; summary of the method: as §2
Mus musculus [9] = assay: Compound was evaluated for anticonvulsant activity against maximal electric shock (MES) induced convulsions after 30 minutes at a dose of 300 mg/kg; type: functional
Mus musculus [10] = assay: Compound was evaluated for toxicity by rotarod assay method after 4 hr; C is inactive at 300 mg/kg.; type: organism-based; set-up: dose 300 mg/kg; conditions: in vivo; summary of the method: as §2
Mus musculus [11] = assay: Compound was evaluated for anticonvulsant activity against maximal electric shock (MES) induced convulsions after 30 minutes;C is inactive at 300 mg/kg.; type: functional, organism-based; set-up: dose 300 mg/kg
Mus musculus [12] = assay: Compound was evaluated for anticonvulsant activity against maximal electric shock (MES) induced convulsions after 4 hr; C is inactive at 300 mg/kg.; type: functional, organism-based; set-up: dose 300 mg/kg
Mus musculus [13] = assay: Compound was evaluated for anticonvulsant activity against subcutaneous pentylenetetrazole-induced convulsions after 30 minutes;C is inactive at 300 mg/kg.; type: functional, organism-based; set-up: dose 300 mg/kg; summary of the method: as §1
Mus musculus [14] = assay: Compound was evaluated for toxicity by rotarod assay method after 30 minutes;C is inactive at 300 mg/kg.; type: organism-based; set-up: dose 300 mg/kg; conditions: in vivo, 0.5 h; summary of the method: as §2
Mus musculus [15] = assay: Compound was evaluated for anticonvulsant activity against subcutaneous pentylenetetrazole-induced convulsions after 4 hr; C is inactive at 300 mg/kg.; type: functional, organism-based; set-up: dose 300 mg/kg; summary of the method: as §1
Mus musculus [16] = assay: Compound was evaluated for anticonvulsant activity against maximal electric shock (MES) induced convulsions after 30 minutes; C indicates no activity at 300 mg/kg.; type: functional, organism-based; set-up: dose 300 mg/kg
Mus musculus [17] = organism: Mus musculus; assay: Compound was evaluated for anticonvulsant activity against maximal electroshock seizures; type: functional
Summary of the method: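 Male Carworth Farms number-one mice received the compound ip in 30% polyethylene glycol 400 before maximal electroshock testing, at several dose levels. The median effective dose (ED50) was obtained by the graphical method.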

Mus musculus [18] = assay: Compound was evaluated for toxicity by rotarod assay method after 4 hr; C indicates no activity at 300 mg/kg.; type: organism-based; set-up: dose 300 mg/kg; conditions: in vivo; summary of the method: as §2
Mus musculus [19] = assay: Compound was evaluated for anticonvulsant activity against subcutaneous pentylenetetrazole-induced convulsions after 30 minutes; C indicates no activity at 300 mg/kg.; type: functional, organism-based; set-up: dose 300 mg/kg; summary of the method: as §1
Mus musculus [20] = assay: Compound was evaluated for anticonvulsant activity against maximal electric shock (MES) induced convulsions after 4 hr at a dose of 300 mg/kg; type: functional
Mus musculus [21] = assay: Compound was evaluated for anticonvulsant activity against subcutaneous pentylenetetrazole-induced convulsions after 4 hr; C indicates no activity at 300 mg/kg.; type: functional, organism-based; set-up: dose 300 mg/kg; summary of the method: as §1
Mus musculus [22] = assay: Compound was evaluated for toxicity by rotarod assay method after 30 minutes; C indicates no activity at 300 mg/kg.; type: organism-based; set-up: dose 300 mg/kg; conditions: in vivo, 0.5 h; summary of the method: as §2

With `CC(NC(=O)c1ccc(N)cc1)c1ccccc1` (configuration not stated) the HD50 (Mus musculus [1]) was 461.76 mg/kg, the Protective index [2] was 9.5 and 4.1 and the LD50 [3] was 718 mg/kg.

In the case of `CC(NCc1ccccc1N)c1ccccc1` (configuration not stated), the Activity (Mus musculus [4]) is reported as “No activity at 30 mg/kg”, the Activity (Mus musculus [5]) is reported as “No activity at 30 mg/kg” and the Activity (Mus musculus [6]) is reported as “No activity at 30 mg/kg”. For the same molecule, the Toxicity (Mus musculus [7]) was “No activity at 30 mg/kg”, the Toxicity (Mus musculus [8]) was 1 and the Activity (Mus musculus [9]) was 2.

In the case of `CC(NC(=O)c1ccccc1)c1ccccc1` (configuration not stated), the Toxicity (Mus musculus [10]) is reported as “No activity at 300 mg/kg”, the Activity (Mus musculus [11]) is reported as “No activity at 300 mg/kg” and the Activity (Mus musculus [12]) is reported as “No activity at 300 mg/kg”. For the same molecule, the Activity (Mus musculus [13]) was “No activity at 300 mg/kg”, the Toxicity (Mus musculus [14]) was “No activity at 300 mg/kg” and the Activity (Mus musculus [15]) was “No activity at 300 mg/kg”.

For `CN(C)c1ccc(C(=O)NCc2ccccc2)cc1`, the Activity (Mus musculus [16]) was “No activity at 300 mg/kg”, the ED50 (Mus musculus [17]) was 233 mg/kg and the Toxicity (Mus musculus [18]) was “No activity at 300 mg/kg”. The Activity (Mus musculus [19]) was “No activity at 300 mg/kg”, the Activity (Mus musculus [20]) was 2 and the Activity (Mus musculus [21]) was “No activity at 300 mg/kg”. For the same molecule, the Toxicity (Mus musculus [22]) was “No activity at 300 mg/kg”.

Reference: ChEMBL document CHEMBL1123783, “Synthesis and anticonvulsant activity of analogues of 4-amino-N-(1-phenylethyl)benzamide” (J Med Chem, 1987)
